Activity calls are given as the source filed them. No cut-off for these calls is given here.
What was measured:
[1] = test system: NCI-H292; experiment: Antiproliferative activity against human NCI-H292 cells after 3 days by SRB assay; format: functional, cell-based; conditions: NCI-H292, 72 h
[2] = test system: NCI-H1993; experiment: Antiproliferative activity against gefitinib resistant human NCI-H1993 cells after 3 days by SRB assay; format: functional, cell-based; conditions: NCI-H1993, 72 h
[3] = test system: HCT-116; experiment: Antiproliferative activity against human HCT116 cells after 3 days by SRB assay; format: functional, cell-based; conditions: HCT-116, 72 h
Summary of the method: (§1)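 Cells seeded at 5 × 10^4 cells/mL and exposed to a range of concentrations for 3 days. Fixed with 10% TCA, then SRB stain read. Growth expressed as % of solvent-treated control. IC50 obtained by nonlinear regression of percent survival versus concentration.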

[4] = test system: SNU-638; experiment: Antiproliferative activity against human SNU638 cells after 3 days by SRB assay; format: functional, cell-based; conditions: SNU-638, 72 h; summary of the method: as §1
[5] = test system: SK-HEP1; experiment: Antiproliferative activity against human SKHEP1 cells after 3 days by SRB assay; format: functional, cell-based; conditions: SK-HEP1, 72 h; summary of the method: as §1
[6] = test system: A549; experiment: Antiproliferative activity against human A549 cells assessed as growth inhibition incubated for 24 hrs measured 48 hrs after compound washout by SRB assay; format: functional, cell-based
[7] = test system: A549; experiment: Cell cycle arrest in human A549 cells assessed as accumulation at S phase at 5 nM after 24 hrs by propidium iodide staining-based flow cytometric analysis (reference value: 31.6 %); format: functional
[8] = test system: A549; experiment: Cell cycle arrest in human A549 cells assessed as accumulation at Sub-G1 phase at 20 nM after 24 hrs by propidium iodide staining-based flow cytometric analysis (reference value: 0.2 %); format: functional
[9] = test system: A549; experiment: Cell cycle arrest in human A549 cells assessed as accumulation at G0/G1 phase at 20 nM after 24 hrs by propidium iodide staining-based flow cytometric analysis (reference value: 49.6 %); format: functional
[10] = test system: A549; experiment: Cell cycle arrest in human A549 cells assessed as accumulation at Sub-G1 phase at 100 nM after 24 hrs by propidium iodide staining-based flow cytometric analysis (reference value: 0.2 %); format: functional
[11] = test system: A549; experiment: Cell cycle arrest in human A549 cells assessed as accumulation at S phase at 5 nM after 48 hrs by propidium iodide staining-based flow cytometric analysis (reference value: 31.6 %); format: functional
[12] = test system: A549; experiment: Cell cycle arrest in human A549 cells assessed as accumulation at G2/M phase at 5 nM after 48 hrs by propidium iodide staining-based flow cytometric analysis (reference value: 18.9 %); format: functional
[13] = test system: A549; experiment: Cell cycle arrest in human A549 cells assessed as accumulation at Sub-G1 phase at 20 nM after 48 hrs by propidium iodide staining-based flow cytometric analysis (reference value: 0.2 %); format: functional
[14] = test system: A549; experiment: Cell cycle arrest in human A549 cells assessed as accumulation at Sub-G1 phase at 100 nM after 48 hrs by propidium iodide staining-based flow cytometric analysis (reference value: 0.2 %); format: functional
[15] = test system: A549; experiment: Cell cycle arrest in human A549 cells assessed as accumulation at G0/G1 phase at 100 nM after 48 hrs by propidium iodide staining-based flow cytometric analysis (reference value: 49.6 %); format: functional
[16] = test system: A549; experiment: Downregulation of CDK4 expression in human A549 cells at G1 phase at 5 to 100 nM after 24 to 48 hrs by Western blot analysis; format: functional, cell-based
Summary of the method: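 A549 cells treated with a range of concentrations for 24 or 48 h. Lysates run on 6–15% SDS-PAGE and blotted to PVDF, blocked in 5% milk/PBST. Primary antibodies overnight at 4 °C, secondary 2 h at room temperature, ECL detection. Representative of three independent experiments.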

[17] = target: Mitogen-activated protein kinase; ERK1/ERK2 (Homo sapiens) (UniProt P27361+P28482); experiment: Inhibition of ERK1/2 in human A549 cells at 5 to 40 nM after 24 hrs by Western blot analysis; format: cell-based
Summary of the method: (§2)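 A549 cells (RPMI 1640, 10% FBS, 37 °C, 5% CO2) exposed to the compound at various concentrations for 24 or 48 h. Lysates run on 6–15% SDS-PAGE, transferred to PVDF, probed with primary antibodies overnight at 4 °C, and detected by ECL. Blots shown are representative of three independent experiments.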

[18] = target: 3-phosphoinositide-dependent protein kinase 1 (Homo sapiens) (UniProt O15530); experiment: Inhibition of PDK1 phosphorylation in human A549 cells after 24 hrs by Western blot analysis; format: cell-based; summary of the method: as §2
[19] = target: Serine/threonine-protein kinase mTOR (Homo sapiens) (UniProt P42345); experiment: Inhibition of MTOR phosphorylation in human A549 cells at 20 nM after 24 to 48 hrs by Western blot analysis; format: cell-based; summary of the method: as §2
[20] = target: Epidermal growth factor receptor (Homo sapiens) (UniProt P00533); experiment: Inhibition of EGFR phosphorylation in […]-stimulated human A549 cells pretreated at 20 nM by Western blot analysis; format: cell-based
Summary of the method: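 A549 cells serum-starved 24 h, pretreated with 20 nM for 2 h, then stimulated with EGF (10 ng/mL) for 10 min. EGFR, Akt and ERK phosphorylation and levels assessed by Western blot.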

[21] = target: Hepatocyte growth factor receptor (Homo sapiens) (UniProt P08581); experiment: Inhibition of c-Met-mediated Akt phosphorylation in HGF-stimulated human A549 cells pretreated at 5 to 100 nM by Western blot analysis; format: cell-based
Summary of the method: (§3)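 A549 cells pretreated for 2 h with the compound at 5, 20 or 100 nM, then stimulated with HGF (50 ng/mL) for 10 min. c-Met and its downstream signalling proteins read by Western blot (SDS-PAGE, PVDF transfer, ECL detection).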

[22] = target: Hepatocyte growth factor receptor (Homo sapiens) (UniProt P08581); experiment: Inhibition of c-Met-mediated FKHRL1 phosphorylation in HGF-stimulated human A549 cells pretreated at 5 to 100 nM by Western blot analysis; format: cell-based; summary of the method: as §3
[23] = target: Hepatocyte growth factor receptor (Homo sapiens) (UniProt P08581); experiment: Inhibition of c-Met-mediated FAK phosphorylation in HGF-stimulated human A549 cells pretreated at 5 to 100 nM by Western blot analysis; format: cell-based; summary of the method: as §3
[24] = test system: A549; experiment: Antitumor activity against human A549 cells xenografted in BALB/c mouse assessed as inhibition of tumor growth at 0.2 mg/kg, po once daily for 14 days measured for 27 days relative to control; format: functional, organism-based; design: dose 0.2 mg/kg
Summary of the method: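 Female nu/nu nude mice given 3 × 10^6 A549 cells sc into the right flank, in 200 μL medium. At ~100 mm3, randomized into groups of five. Dosed orally once daily for 14 days in 100 μL ethanol–Tween 80–water (1:1:98), vehicle as control. Tumor volume measured by caliper every 2–3 days; body weight monitored.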

[25] = test system: Mus musculus; experiment: Toxicity in BALB/c mouse xenografted with human A549 cells in assessed as overt signs at 0.5 mg/kg, po once daily for 14 days measured for 27 days relative to control; format: organism-based; design: dose 0.5 mg/kg, route oral; conditions: in vivo, 648 h
Summary of the method: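 Female nu/nu mice were injected sc in the right flank with 3 × 10^6 A549 cells. At about 100 mm3 tumour volume, mice were randomised into groups of five. Compound was given orally at 0.2 or 0.5 mg/kg once daily for 14 days in ethanol/Tween 80/H2O (1:1:98). Body weight and overt toxicity were monitored against vehicle controls.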

Chain of Hepatocyte growth factor receptor (Homo sapiens) (P08581 whole entry): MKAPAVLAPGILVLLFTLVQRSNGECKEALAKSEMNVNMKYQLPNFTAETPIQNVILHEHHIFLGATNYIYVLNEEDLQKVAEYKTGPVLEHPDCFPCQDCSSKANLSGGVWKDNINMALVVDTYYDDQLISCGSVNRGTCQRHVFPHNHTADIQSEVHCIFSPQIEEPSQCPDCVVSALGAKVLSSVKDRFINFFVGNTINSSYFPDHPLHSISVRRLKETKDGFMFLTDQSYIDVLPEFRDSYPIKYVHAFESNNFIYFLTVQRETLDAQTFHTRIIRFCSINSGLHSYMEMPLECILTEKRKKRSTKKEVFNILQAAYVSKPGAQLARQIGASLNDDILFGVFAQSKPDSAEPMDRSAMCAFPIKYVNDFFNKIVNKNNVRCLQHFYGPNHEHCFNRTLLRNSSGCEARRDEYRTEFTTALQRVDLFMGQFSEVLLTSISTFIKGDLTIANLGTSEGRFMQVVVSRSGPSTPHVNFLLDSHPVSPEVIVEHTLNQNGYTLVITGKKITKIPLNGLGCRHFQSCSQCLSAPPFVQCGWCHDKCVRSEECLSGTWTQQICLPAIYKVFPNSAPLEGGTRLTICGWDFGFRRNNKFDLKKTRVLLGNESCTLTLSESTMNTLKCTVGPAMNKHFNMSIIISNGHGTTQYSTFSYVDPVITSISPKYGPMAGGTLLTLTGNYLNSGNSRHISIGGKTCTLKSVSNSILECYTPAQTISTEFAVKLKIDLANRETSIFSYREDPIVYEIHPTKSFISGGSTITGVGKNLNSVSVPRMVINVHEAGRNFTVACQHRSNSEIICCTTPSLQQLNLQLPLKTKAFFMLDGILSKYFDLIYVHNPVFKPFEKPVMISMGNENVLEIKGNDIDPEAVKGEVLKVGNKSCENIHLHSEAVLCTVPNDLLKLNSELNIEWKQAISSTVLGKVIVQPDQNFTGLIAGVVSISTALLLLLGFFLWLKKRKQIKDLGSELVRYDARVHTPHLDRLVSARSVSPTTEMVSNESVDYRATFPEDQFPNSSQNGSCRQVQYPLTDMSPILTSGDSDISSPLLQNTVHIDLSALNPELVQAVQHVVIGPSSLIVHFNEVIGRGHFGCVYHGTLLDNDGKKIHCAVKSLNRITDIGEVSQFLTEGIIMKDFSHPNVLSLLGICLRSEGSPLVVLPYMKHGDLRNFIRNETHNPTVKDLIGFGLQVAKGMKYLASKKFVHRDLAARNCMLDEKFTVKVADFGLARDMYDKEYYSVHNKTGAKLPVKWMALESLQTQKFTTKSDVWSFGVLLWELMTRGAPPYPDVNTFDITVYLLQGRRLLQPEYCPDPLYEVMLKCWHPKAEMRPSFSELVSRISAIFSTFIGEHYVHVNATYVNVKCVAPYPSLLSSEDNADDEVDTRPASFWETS
Chain of 3-phosphoinositide-dependent protein kinase 1 (Homo sapiens) (O15530 whole entry): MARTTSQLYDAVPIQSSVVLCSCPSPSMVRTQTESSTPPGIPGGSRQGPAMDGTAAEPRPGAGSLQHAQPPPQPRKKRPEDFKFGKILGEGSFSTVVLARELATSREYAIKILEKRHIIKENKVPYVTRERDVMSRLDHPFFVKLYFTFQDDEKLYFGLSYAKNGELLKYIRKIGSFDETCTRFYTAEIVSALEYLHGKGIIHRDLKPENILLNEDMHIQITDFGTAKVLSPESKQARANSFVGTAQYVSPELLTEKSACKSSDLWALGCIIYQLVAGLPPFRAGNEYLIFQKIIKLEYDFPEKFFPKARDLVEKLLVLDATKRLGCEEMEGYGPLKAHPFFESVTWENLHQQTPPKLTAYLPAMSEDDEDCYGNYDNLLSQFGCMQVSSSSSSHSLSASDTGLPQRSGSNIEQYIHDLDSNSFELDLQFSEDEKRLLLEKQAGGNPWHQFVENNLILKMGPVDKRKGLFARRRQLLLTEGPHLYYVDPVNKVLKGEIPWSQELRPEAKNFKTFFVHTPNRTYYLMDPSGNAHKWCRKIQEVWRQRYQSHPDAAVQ
Chain of Mitogen-activated protein kinase; ERK1/ERK2 (Homo sapiens) (P27361 whole entry, looked up): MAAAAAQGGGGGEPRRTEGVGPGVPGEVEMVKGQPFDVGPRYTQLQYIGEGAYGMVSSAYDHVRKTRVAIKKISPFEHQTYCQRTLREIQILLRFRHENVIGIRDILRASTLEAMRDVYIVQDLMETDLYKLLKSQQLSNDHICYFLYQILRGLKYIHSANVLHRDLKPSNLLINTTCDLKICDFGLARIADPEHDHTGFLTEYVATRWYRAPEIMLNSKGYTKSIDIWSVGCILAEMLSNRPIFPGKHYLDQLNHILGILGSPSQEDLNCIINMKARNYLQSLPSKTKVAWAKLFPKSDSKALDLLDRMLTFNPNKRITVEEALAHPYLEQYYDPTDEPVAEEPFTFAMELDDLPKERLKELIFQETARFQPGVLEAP
Chain of Mitogen-activated protein kinase; ERK1/ERK2 (Homo sapiens) (P28482 whole entry, looked up): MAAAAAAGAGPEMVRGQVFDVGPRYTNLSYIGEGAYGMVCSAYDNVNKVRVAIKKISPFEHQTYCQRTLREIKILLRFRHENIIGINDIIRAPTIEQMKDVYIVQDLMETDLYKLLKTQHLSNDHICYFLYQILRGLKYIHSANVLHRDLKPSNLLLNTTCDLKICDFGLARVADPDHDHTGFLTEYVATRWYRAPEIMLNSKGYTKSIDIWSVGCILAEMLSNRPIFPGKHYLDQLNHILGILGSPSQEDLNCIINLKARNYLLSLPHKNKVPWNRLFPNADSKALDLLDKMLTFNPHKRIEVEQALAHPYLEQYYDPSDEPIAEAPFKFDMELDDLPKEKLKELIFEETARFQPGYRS
Chain of Epidermal growth factor receptor (Homo sapiens) (P00533 whole entry): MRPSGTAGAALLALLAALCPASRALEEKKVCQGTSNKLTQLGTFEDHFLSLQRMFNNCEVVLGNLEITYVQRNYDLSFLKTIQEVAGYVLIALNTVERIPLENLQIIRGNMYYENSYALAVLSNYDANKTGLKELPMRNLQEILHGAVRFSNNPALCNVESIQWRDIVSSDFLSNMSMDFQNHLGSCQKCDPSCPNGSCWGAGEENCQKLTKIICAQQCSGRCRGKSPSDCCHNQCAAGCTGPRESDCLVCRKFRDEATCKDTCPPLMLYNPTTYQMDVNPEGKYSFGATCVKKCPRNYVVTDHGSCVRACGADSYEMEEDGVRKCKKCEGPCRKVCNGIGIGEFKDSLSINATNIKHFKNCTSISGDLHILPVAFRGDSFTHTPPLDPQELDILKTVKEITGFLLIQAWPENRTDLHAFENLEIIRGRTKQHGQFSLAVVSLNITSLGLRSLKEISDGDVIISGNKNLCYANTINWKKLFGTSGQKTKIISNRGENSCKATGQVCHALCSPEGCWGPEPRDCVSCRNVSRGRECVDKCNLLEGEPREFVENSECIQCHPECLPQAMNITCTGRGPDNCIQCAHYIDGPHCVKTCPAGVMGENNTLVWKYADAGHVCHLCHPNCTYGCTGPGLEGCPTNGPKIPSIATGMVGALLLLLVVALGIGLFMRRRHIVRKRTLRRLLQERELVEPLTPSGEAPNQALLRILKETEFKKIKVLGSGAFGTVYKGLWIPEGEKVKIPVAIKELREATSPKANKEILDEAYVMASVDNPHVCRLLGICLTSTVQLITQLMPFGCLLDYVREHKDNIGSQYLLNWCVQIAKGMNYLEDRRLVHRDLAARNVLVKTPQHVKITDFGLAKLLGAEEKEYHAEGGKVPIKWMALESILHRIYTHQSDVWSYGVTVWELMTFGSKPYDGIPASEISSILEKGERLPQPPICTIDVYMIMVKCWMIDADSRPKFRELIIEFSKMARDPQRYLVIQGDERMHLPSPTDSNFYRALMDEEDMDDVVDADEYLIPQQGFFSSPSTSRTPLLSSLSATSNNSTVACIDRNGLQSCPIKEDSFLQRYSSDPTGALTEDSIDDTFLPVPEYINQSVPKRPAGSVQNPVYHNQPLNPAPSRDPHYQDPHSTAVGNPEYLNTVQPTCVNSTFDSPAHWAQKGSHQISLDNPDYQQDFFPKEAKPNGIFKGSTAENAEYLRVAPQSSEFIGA

Q: `C=C(C)[C@@]12O[C@@]3(/C=C/C=C/CCCCC)O[C@@H]1[C@@H]1[C@@H]4O[C@]4(CO)[C@@H](O)[C@]4(O)C(=O)C(C)=C[C@H]4[C@@]1(O3)[C@H](C)[C@H]2OC(C)=O` [YUANHUADINE] was tested. Which IC50 [1] did it give?
A: < 1 pM

Q: What about the IC50 [2] of the same compound?
A: 0.0041 µM

Q: And the IC50 [3]?
A: 10.2 µM

Q: And the IC50 [4]?
A: > 20 µM

Q: What about the IC50 [5] of the same compound?
A: 12.9 µM

Q: And the “growth inhibition (GI)” value [6]?
A: inactive

Q: And the Activity [7]?
A: 5.5%

Q: And the Activity [8]?
A: 1.8%

Q: And the Activity [9]?
A: 68.2%

Q: And the Activity [10]?
A: 0.3%

Q: What about the Activity [11] of the same compound?
A: 12%

Q: What about the Activity [12] of the same compound?
A: 25.1%

Q: And the Activity [13]?
A: 0.4%

Q: And the Activity [14]?
A: 0.3%

Q: What about the Activity [15] of the same compound?
A: 61.1%

Q: What about the Activity [16] of the same compound?
A: Active

Q: And the inhibition [17]?
A: Active

Q: What about the inhibition [18] of the same compound?
A: Dose-dependent effect

Q: And the inhibition [19]?
A: Active

Q: And the inhibition [20]?
A: Active

Q: What about the inhibition [21] of the same compound?
A: Active

Q: And the inhibition [22]?
A: Active

Q: And the inhibition [23]?
A: Active

Q: And the “growth inhibition (GI)” value [24]?
A: Active

Q: What about the Activity [25] of the same compound?
A: Non-toxic
